Most compounds without a hit are left out; they make up all but 2.4% or so of the library.
STAT3 inh-1: reduces IL-6 driven STAT3 reporter signal; inhibition, % at 5.5 µM; U3A cells, IL-6 STAT3-luciferase reporter, luminescence; host cell line lacks STAT1; actives 0.89% (n = 190,000);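 active = inhibition above the mean inhibition across all screened compounds plus 3 SD, cut at about 44% in these data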
MT stabilize HCS: microtubule stabilization, imaging screen. HeLa tubulin immunostaining HCS, 24 h; share of cells brighter than vehicle mean+2SD. % tubulin-high responders, % at 10 µM. actives 0.83% (n = 200,000);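 active = plate Z-score above 3 for both tubulin-high and condensed-nucleus cell shares, with cell loss under 80%, at 10 µM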;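 note: anti alpha tubulin signal scored within the nucleus-defined area of each cell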
b-catenin transl: modulators of beta-catenin nuclear translocation; actives 0.3% (n = 190,000); AID 1665; HeLa beta-catenin nuclear translocation, immunofluorescence imaging; nuclear translocation activity, % at 5 µM;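 active = nuclear translocation activity above 50% at 5 µM, with a well cell count of 50 or more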;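 note: per-cell ratio of nuclear to cytoplasmic median beta-catenin stain intensity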
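Signal – beta-catenin immunofluorescence imaging with DAPI · Test system – human HeLa cell line · Dosing – 5 µM primary single dose, 0.1% DMSO, 0.02–20 µM confirmation series · Measure – % activation, nuclear-to-cytoplasmic median beta-catenin signal ratio per cell · Incubation – 24 h compound exposure at 37°C, 5% CO2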
STAT3 act: STAT3 signaling activation; U3A cells, IL-6 STAT3-luciferase reporter, luminescence; 100% = signal with IL-6 EC80 alone; activation (% of control), % at 5.6 µM; actives 0.91% (n = 190,000); AID 871;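 active = activation above the screen-wide mean of compound activation plus 3 SD, cut at about 130% in these data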
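Material: STAT1-lacking human U3A cells, STAT3 luciferase reporter | Benchmarks: IL-6-only wells as 100% reference | Probe or stimulus: IL-6 (33 ng/mL) | Timing: Compound 1 h, then IL-6 6 h at 37 °C | Detection: Luminescence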
STAT1 blocker: inhibitors of IFN-gamma induced STAT1 signaling. NIH 3T3 STAT1-luciferase reporter, luminescence. inhibition, % at 5.5 µM. actives 0.35% (n = 200,000). AID 920;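 active = inhibition above a set limit, the mean inhibition across all tested compounds plus 3 SD, cut at about 34% in these data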
STAT3 inh-2: confirmation of STAT3 signaling inhibitors; shares compounds with STAT3 inh-1; U3A cells, IL-6 STAT3 luciferase reporter, luminescence; cell line lacks STAT1; inhibition, % at 5.7 µM; actives 45% (n = 1,200); AID 1265;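 active = inhibition above the hit cutoff computed for the primary STAT3 screen, cut at about 44% in these data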
NFkB inh STAT3ct: counter-screen for STAT3 inhibitors: NF-kappaB inhibition | AID 1308 | HEK293T NF-kB luciferase reporter, TNF-alpha induced | shares compounds with STAT3 inh-1 | inhibition, % at 5.7 µM | actives 36% (n = 1,200);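 active = inhibition above the mean of solvent-only control wells plus 3 SD, cutoff set per campaign, cut at about 13% in these data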
STAT1 inh STAT3c: inhibits STAT1, counter-screen to STAT3 inhibitors | shares compounds with STAT3 inh-1 | inhibition, % at 5.7 µM | actives 27% (n = 1,200) | NIH 3T3 STAT1-luciferase reporter, IFN-gamma induced, luminescence;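 active = inhibition above the mean plus 3 SD of solvent-only control wells, limit set per screening run, cut at about 16% in these data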
Hits are given with their value; . = inactive; / = no result shown.

SMILES	STAT3 inh-1	MT stabilize HCS	b-catenin transl	STAT3 act	STAT1 blocker	STAT3 inh-2	NFkB inh STAT3ct	STAT1 inh STAT3c
CCOC(=O)c1ccc(NC(=O)c2ccc(CN3CCOCC3)cc2)cc1	67.9	.	.	.	.	69.4	.	.
CCOc1ccc(NC(=O)c2cnsn2)cc1	49	.	/	.	.	.	.	.
O=C(Nc1ccc(Cc2ccncc2)cc1)c1cc([N+](=O)[O-])ccc1N1CCOCC1	.	.	.	.	.	/	/	/
O=C(CSc1nnc(Cn2nnc3ccccc32)o1)N(Cc1ccc(F)cc1)c1ccccc1	75.6	.	.	.	.	71.8	23.8	19.1
COc1ccc(-c2cc3nc(C)cc(N)n3n2)cc1	69	.	.	.	.	.	.	.
O=C(Nc1cc(Cl)ccn1)C1CCN(S(=O)(=O)c2cccs2)CC1	51	.	.	.	.	.	.	.
O=C(Nc1ccc2c(c1)OCCO2)c1cc2ccccc2o1	65.5	.	.	.	.	.	.	.
COc1cccc(OC)c1C(=O)OCC(=O)Nc1cccnc1Cl	.	.	.	.	.	/	/	/
COc1ccc(CC(NC(C)=O)C(=O)NC2CCN(c3nnnn3-c3ccccc3)CC2)cc1OC (stereo unspecified)	.	.	.	.	.	/	/	/
CCOc1ccc(-n2c(-c3ccccc3)c[n+]3c2CCC3)cc1	71.0	.	.	.	.	58.8	.	22.4
Cc1ccc(CSc2nc3ncccc3[nH]2)cc1	48	.	.	.	.	.	.	.
COc1ccc(Nc2nc(-c3sc(N)nc3C)cs2)cc1	.	.	.	.	.	/	/	/
COc1ccc(/C=N/N=C(\N)c2nonc2N)cc1	50.6	.	.	.	.	.	.	.
Nc1cc(-c2ccccc2)nn1Cc1ccc(Cl)cc1	49	.	.	.	.	45	.	.
Clc1ccc(Cn2ncc3c(N4CCCCC4)ncnc32)cc1	.	.	.	.	.	/	/	/
COc1ccc(/C=C\c2nc(=O)c3ccccc3o2)cc1	62.3	.	.	.	.	.	.	.
O=C(Nc1ccc2c(c1)OCCO2)Nc1ccc2c(c1)OCO2	54.2	.	.	.	.	.	.	.
O=S(Cc1cc(Oc2ccccc2)nc(-c2ccccc2)n1)c1ccccc1 (stereo unspecified)	.	.	.	.	.	/	/	/
COc1ccc(C(=O)NCCC2=CCCCC2)cc1	52.2	.	.	.	.	.	.	.
Cc1sc(NC(=O)CN2CCOCC2)nc1-c1ccc2c(c1)CCN2S(=O)(=O)c1ccccc1	65.7	.	.	.	.	52.5	21.6	20.3
O=C(NCC(=O)N(CCN1CCOCC1)C(C(=O)NC1CCCC1)c1ccccc1)c1cccs1 (stereo unspecified)	.	.	.	.	.	/	/	/
O=C(Nc1ccccc1)C(=O)Nc1ccccn1	69.5	.	.	.	.	.	.	.
O=C(C1CC1)N1CCC(c2nc(-c3ccc(S(=O)(=O)NCC4CCCO4)cc3)no2)CC1 (stereo unspecified)	51	.	.	.	.	56	15	.
Cc1cccc(Cn2nc(-n3cccc3)c3c(C)cc(C)nc32)c1	.	.	.	.	.	/	/	/
COc1cc(NC(=S)Nc2ccccn2)c(OC)cc1Cl	.	.	.	.	.	/	/	/
SMILES	STAT3 inh-1	MT stabilize HCS	b-catenin transl	STAT3 act	STAT1 blocker	STAT3 inh-2	NFkB inh STAT3ct	STAT1 inh STAT3c
Cc1nn(-c2ccccc2)c(C)c1C(=O)OCC(=O)c1c(N)n(CC(C)C)c(=O)n(C)c1=O	44.4	.	.	.	.	66.0	13.7	.
Cc1ccc(C)c(-n2c(-c3ccc(Br)cc3)csc2=NC(=O)c2ccccc2F)c1	/	/	.	/	/	/	/	/
COc1ccc(CC(=O)NCc2n[nH]c(=S)n2-c2cccc(Cl)c2)cc1	.	.	.	.	.	/	/	/
COc1ccc(NC(=O)c2c(Nc3ccccc3)sc(C(=O)c3ccc(F)cc3)c2N)cc1	61.0	.	.	.	.	.	35.1	42.9
C/C(=N\N1C(=O)c2ccccc2NC1c1ccco1)c1ccccc1O (stereo unspecified)	45.5	.	.	.	.	.	.	.
Cc1ccc(C2=NN(C(=S)Nc3ccccc3)C(c3ccco3)C2)cc1 (stereo unspecified)	.	.	.	.	.	/	/	/
COCCNC(=O)c1ccc(-n2c(SCc3ccncc3)nc3ccccc3c2=O)cc1	.	/	.	.	.	/	/	/
CC(=O)Nc1cccc(C(=O)/C=C/c2ccc(C)cc2)c1	.	.	.	.	.	/	/	/
O=S(=O)(Nc1ccccc1N1CCCCC1)c1ccc(F)cc1F	.	.	.	.	.	/	/	/
COC(=O)c1ccccc1NC(=O)CNc1cc(Cl)ccc1N1CCOCC1	.	.	.	.	.	/	/	/
O=C(CN1CCOCC1)Nc1nc(-c2ccc3c(c2)CCN3S(=O)(=O)c2ccccc2)cs1	.	.	.	.	.	/	/	/
COCCNC(=O)c1n[nH]c2ccccc12	.	.	.	.	.	/	/	/
O=C1c2ccccc2-c2nnc(-c3ccc(F)cc3)cc21	55.8	.	.	.	.	46.8	18.7	.
Cc1nn2cc(-c3ccc(Cl)cc3)nc2s1	52	.	.	.	.	.	.	.
CSc1ccc(NC(=O)N2CCN(c3nc4ccccc4s3)CC2)cc1	46.2	.	.	.	.	45.7	.	.
COc1ccc(CNC(=O)c2cc3c(C)nc4ccccc4c3o2)c(OC)c1	79	.	/	.	.	60	15	20
O=C(COC(=O)/C=C/c1ccco1)NCCc1ccccc1	.	.	.	.	.	/	/	/
CN(Cc1ccco1)C(=O)Cn1nc(-c2ccc(Cl)cc2)ccc1=O	.	.	.	.	.	/	/	/
O=C(Nc1cccc(O)c1)C(=O)Nc1ccccn1	70.6	.	.	.	.	51.4	.	.
O=C(Nc1ccc(N2CCOCC2)nc1)c1ccc(C(F)(F)F)cc1	61	.	.	.	.	59	.	.
Cc1scc(C(=O)NNC(=S)NC(C)c2ccccc2)c1C (stereo unspecified)	.	.	.	.	.	/	/	/
COc1ccc(C(=O)Nc2ccc3oc(Cc4ccc(Cl)cc4)nc3c2)cc1OC	51	.	/	.	.	45	.	.
CCC1(CC)NC(=O)N(CC(=O)N2N=C(c3ccc(Cl)cc3)CC2c2ccco2)C1=O (stereo unspecified)	.	.	.	.	.	/	/	/
O=C(Nc1ccc(Oc2cccnc2)cc1)c1ccc([N+](=O)[O-])cc1	69.2	.	.	.	.	65.0	23.5	.
O=C(N/N=C/c1ccc([N+](=O)[O-])s1)c1ccncc1	.	.	.	.	.	/	/	/
COCCOC(=O)c1[nH]c2c(c1C)C(=O)C(C(=O)OC)C(C)C2 (stereo unspecified)	.	.	/	.	.	/	/	/
O=C(Nc1ccc(N2CCN(C(=O)c3ccc(Cl)cc3)CC2)cc1)c1cc2ccccc2o1	70.1	.	/	.	.	64.8	18.9	.

Screens as filed in PubChem BioAssay.
